From ChEMBL document CHEMBL2440017, “Discovery of a potent, selective, and orally bioavailable histamine H3 receptor antagonist SAR110068 for the treatment of sleep-wake disorders” (Bioorg Med Chem Lett, 2013)
Values after ≈ are worked out from the molar mass of the structure shown. Active and inactive are the calls of the source. The rule behind the calls is not given here.

How the values were obtained:
Rattus norvegicus = assay: Awakening activity in rat assessed as decrease in slow wave and REM sleep at 3 to 10 mg/kg, po; format: functional, organism-based
Outline: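 Rats given compound orally at 3 or 10 mg/kg, or reference drugs i.p. or p.o. at 10 mg/kg. EEG recorded during the light phase and scored as wakefulness, slow wave sleep and REM sleep. Time-course analysis of the effects.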

[1] = Plasma concentration in cynomolgus monkey at 10 mg/kg, iv after 15 mins; format: ADME, organism-based, Macaca fascicularis; design: dose 10 mg/kg, route intravenous
Outline: (§1)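 Anaesthetized cynomolgus monkeys were dosed 10 mg/kg i.v. Plasma drug concentrations were measured at 5, 15 and 30 min post-dose, alongside arterial pressure, heart rate and ECG intervals.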

[2] = Plasma concentration in cynomolgus monkey at 10 mg/kg, iv after 5 mins; format: ADME, organism-based, Macaca fascicularis; design: dose 10 mg/kg, route intravenous; outline: as §1
Mus musculus [3] = assay: Autonomic toxicity in mouse at 10 to 30 mg/kg, po; format: organism-based; design: dose 10-30 mg/kg, route oral; settings: in vivo
Outline: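 Acute oral behavioural safety evaluation in grouped mice at 0, 10 and 30 mg/kg p.o. Animals scored for behavioural, neurologic and autonomic signs.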

Mus musculus [4] = assay: Toxicity in mouse assessed as tremors at 100 mg/kg, po; format: organism-based; design: dose 100 mg/kg, route oral; settings: in vivo
[5] = Genotoxicity in micronucleus (unknown origin) at 5 to 950 ug/ml in presence of human liver microsomes; format: toxicity, Microsome
Outline: (§2)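 Ames II and micronucleus tests, Ames over 3–1000 µg/mL and MNT over 5–950 µg/mL. Each run with and without metabolic activation by human liver microsome preparations.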

Salmonella typhimurium [6] = assay: Genotoxicity in Salmonella typhimurium at 3 to 1000 ug/ml by Ames 2 test in presence of human liver microsomes; format: toxicity, organism-based; settings: salmonella enterica subsp. enterica serovar typhimurium; outline: as §2
[7] = Genotoxicity in micronucleus (unknown origin) at 5 to 950 ug/ml; outline: as §2
Salmonella typhimurium [8] = assay: Genotoxicity in Salmonella typhimurium at 3 to 1000 ug/ml by Ames 2 test; format: toxicity, organism-based; settings: salmonella enterica subsp. enterica serovar typhimurium; outline: as §2
[9] = Induction of CYP450 in human hepatocytes at 1 to 60 uM; format: ADME, cell-based, Hepatocyte
Outline: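 Human hepatocytes (n = 4) exposed at 1–60 concentration and examined for induction of CYP isoforms.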

[10] = Ratio of AUC (0 to infinity) in Sprague-Dawley rat brain to AUC (0 to infinity) in Sprague-Dawley rat at 2 mg/kg, iv; format: ADME, organism-based; design: dose 2 mg/kg, route intravenous; settings: read-out: Ratio AUC
Outline: (§3)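 Male Sprague–Dawley rats received 2 mg/kg i.v. (0.5 mg/mL in saline) or 10 mg/kg p.o. (1.0 mg/mL in 0.5% MC/0.2% Tween80). Plasma and brain AUC0-inf were measured, and the B/P ratio was calculated from i.v. AUC0-inf.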

[11] = Elimination half life in Sprague-Dawley rat brain at 10 mg/kg, po; format: ADME, organism-based; design: dose 10 mg/kg, route oral; settings: read-out: beta t1/2 (converted)
Outline: (§4)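 Oral gavage at 10 mg/kg to male OF1 mice (vehicle 5% DMSO/0.5% MC/0.2% Tween80, 1.0 mg/mL) or male Sprague-Dawley rats (vehicle 0.5% MC/0.2% Tween80, 1.0 mg/mL). Plasma and brain exposure and half-life determined.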

[12] = Elimination half life in Sprague-Dawley rat brain at 2 mg/kg, iv; format: ADME, organism-based; design: dose 2 mg/kg, route intravenous; settings: read-out: beta t1/2 (converted)
Outline: (§5)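 Male OF1 mice or male Sprague-Dawley rats, single 2 mg/kg i.v. dose. Mouse vehicle 50% 1-methyl-2-pyrrolidinone in saline at 1.0 mg/mL; rat vehicle saline at 0.5 mg/mL. Plasma and brain levels followed over time; AUC0-inf, t1/2 and clearance derived from exposure. Brain/plasma ratio uses i.v. AUC0-inf.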

[13] = Oral bioavailability in Sprague-Dawley rat plasma at 10 mg/kg; format: ADME, organism-based; outline: as §3
[14] = Elimination half life in Sprague-Dawley rat plasma at 10 mg/kg, po; format: ADME, organism-based; design: dose 10 mg/kg, route oral; settings: read-out: beta t1/2 (converted); outline: as §4
[15] = AUC (0 to infinity) in Sprague-Dawley rat plasma at 10 mg/kg, po; format: ADME, organism-based; design: time infinity, dose 10 mg/kg, route oral; outline: as §4
[16] = Elimination half life in OF1 mouse brain at 10 mg/kg, po; format: ADME, organism-based; design: dose 10 mg/kg, route oral; settings: read-out: beta t1/2 (converted); outline: as §4
[17] = AUC in OF1 mouse brain at 10 mg/kg, po; format: ADME, organism-based; design: dose 10 mg/kg, route oral; outline: as §4
[18] = AUC in OF1 mouse plasma at 10 mg/kg, po; format: ADME, organism-based; design: dose 10 mg/kg, route oral; outline: as §4
[19] = AUC (0 to infinity) in OF1 mouse plasma at 2 mg/kg, iv; format: ADME, organism-based; design: dose 2 mg/kg, route intravenous, time infinity; outline: as §5
[20] = Elimination half life in OF1 mouse plasma at 2 mg/kg, iv; format: ADME, organism-based; design: dose 2 mg/kg, route intravenous; settings: read-out: beta t1/2 (converted); outline: as §5
Cytochrome P450 1A2 = target: T1, Cytochrome P450 1A2 (Homo sapiens, UniProt P05177); assay: Inhibition of CYP1A2 (unknown origin); format: ADME
T1 sequence (P05177 whole entry): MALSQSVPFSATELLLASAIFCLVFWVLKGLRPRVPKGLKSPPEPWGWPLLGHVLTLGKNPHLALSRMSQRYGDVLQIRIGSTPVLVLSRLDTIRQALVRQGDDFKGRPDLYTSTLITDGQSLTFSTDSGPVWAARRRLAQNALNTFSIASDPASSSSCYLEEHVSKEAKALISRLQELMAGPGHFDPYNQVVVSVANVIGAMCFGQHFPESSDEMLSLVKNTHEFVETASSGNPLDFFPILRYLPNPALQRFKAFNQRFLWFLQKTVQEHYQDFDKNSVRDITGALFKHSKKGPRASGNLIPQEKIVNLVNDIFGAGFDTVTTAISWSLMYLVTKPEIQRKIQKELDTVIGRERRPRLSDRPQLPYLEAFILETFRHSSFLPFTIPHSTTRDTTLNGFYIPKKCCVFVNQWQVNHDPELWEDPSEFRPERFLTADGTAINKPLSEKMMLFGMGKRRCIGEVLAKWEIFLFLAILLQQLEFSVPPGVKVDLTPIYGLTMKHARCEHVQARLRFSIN

CYP3A4 = CYP3A4 (Homo sapiens, UniProt P08684); assay: Inhibition of CYP3A4 (unknown origin) at 5 uM; format: ADME
Sequence of CYP3A4 (P08684 whole entry): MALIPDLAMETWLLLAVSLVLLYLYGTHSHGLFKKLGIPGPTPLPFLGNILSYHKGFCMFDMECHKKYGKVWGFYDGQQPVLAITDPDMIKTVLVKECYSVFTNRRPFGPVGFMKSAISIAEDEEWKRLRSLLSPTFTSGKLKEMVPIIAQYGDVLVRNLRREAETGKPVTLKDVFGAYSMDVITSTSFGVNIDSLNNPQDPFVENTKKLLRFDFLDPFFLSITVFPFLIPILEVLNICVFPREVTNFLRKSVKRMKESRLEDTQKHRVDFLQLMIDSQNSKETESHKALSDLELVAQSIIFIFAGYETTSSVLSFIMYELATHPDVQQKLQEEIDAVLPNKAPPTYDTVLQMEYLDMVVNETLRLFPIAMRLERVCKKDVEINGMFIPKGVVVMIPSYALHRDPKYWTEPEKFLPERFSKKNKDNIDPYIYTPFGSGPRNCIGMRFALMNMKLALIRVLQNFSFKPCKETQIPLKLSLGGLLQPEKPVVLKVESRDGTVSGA

[21] = Metabolic stability in dog microsomes; format: ADME, Canis lupus familiaris, Microsome
Outline: (§6)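 Percentage biotransformation measured in vitro in liver microsomes of each species.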

[22] = Metabolic stability in monkey microsomes; format: ADME, Macaca mulatta, Microsome; settings: rhesus monkey; outline: as §6
[23] = Metabolic stability in rat microsomes; format: ADME, Microsome; outline: as §6
[24] = Biotransformation in human microsomes; format: ADME, Microsome; settings: read-out: Activity
Outline: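 Percentage biotransformation measured in human liver microsomes in vitro.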

[25] = Metabolic stability in mouse microsomes; format: ADME, Microsome; outline: as §6
Plasma [26] = assay: Metabolic stability in sheep plasma; format: ADME, cell-free, Ovis aries
Outline: (§7)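 Compound stability measured in plasma of each species in vitro.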

Plasma [27] = assay: Metabolic stability in dog plasma; format: ADME, cell-free, Canis lupus familiaris; outline: as §7
Plasma [28] = assay: Metabolic stability in monkey plasma; format: ADME, cell-free, Macaca mulatta; settings: rhesus monkey; outline: as §7
Plasma [29] = assay: Metabolic stability in mouse plasma; format: ADME, cell-free; outline: as §7
Homo sapiens = species: Homo sapiens; assay: Inhibition of sigma 2 receptor (unknown origin) at 10 uM
Outline: (§8)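 CEREP selectivity panel: percent inhibition of control specific binding at 10 µM.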

Plasma [30] = assay: Metabolic stability in human plasma; format: ADME, cell-free; outline: as §7
[31] = target: Sigma non-opioid intracellular receptor 1 (Homo sapiens) (UniProt Q99720); assay: Inhibition of sigma 1 receptor (unknown origin) at 10 uM; outline: as §8
Sequence of Sigma non-opioid intracellular receptor 1 (Homo sapiens) (Q99720 whole entry): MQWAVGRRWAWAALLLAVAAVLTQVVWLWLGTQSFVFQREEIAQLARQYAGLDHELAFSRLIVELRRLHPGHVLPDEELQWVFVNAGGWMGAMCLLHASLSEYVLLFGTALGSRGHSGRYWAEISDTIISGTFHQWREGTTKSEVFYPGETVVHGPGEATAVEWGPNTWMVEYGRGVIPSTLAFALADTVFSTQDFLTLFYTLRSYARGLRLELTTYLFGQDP

[32] = Solubility of the compound in gastrointestinal tract simulation medium; format: physicochemical
[33] = Distribution coefficient, log D of the compound at pH 7.4; format: physicochemical; settings: octanol/water
[34] = Solubility of the compound in water; format: physicochemical
[35] = Lipophilicity, log P of the compound; format: physicochemical; settings: octanol/water
Outline: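 clogP calculated with ACD/Labs methods.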

- concentration at 0.25 h [1]: 14 µM
- concentration at 5 min [2]: 28 µM
- Activity [9]: Not Active
- Kp [10]: 0.33
- half-life [11]: 3.8 h
- half-life [12]: 3.6 h
- bioavailability [13]: 80%
- half-life [14]: 3 h
- AUC(0-inf) [15]: 8400 ng·h/mL
- half-life [16]: 1.9 h
- AUC [17]: 1200 ng·h/mL
- AUC [18]: 3200 ng·h/mL
- AUC(0-inf) [19]: 1100 ng·h/mL
- half-life [20]: 3.6 h
- inhibition (INH) (Cytochrome P450 1A2): Active
- inhibition at 5 µM (CYP3A4): 61%
- Stability [21]: Stable
- Stability [22]: Stable
- Stability [23]: Stable
- metabolised [24]: < 5%
- Stability [25]: Stable
- Stability (Plasma [26]): Stable
- Stability (Plasma [27]): Stable
- Stability (Plasma [28]): Stable
- Stability (Plasma [29]): Stable
- inhibition (Homo sapiens): 53%
- Stability (Plasma [30]): Stable
- inhibition [31]: 53%
- solubility [32]: > 2500 µg/mL
- logD [33]: 0.15
- solubility [34]: 1100 µg/mL (≈ 2960 µM)
- logP [35]: 1.31
Compound: Cc1cc(N2CC[C@H](N3CCC[C@@H]3C)C2)ccc1NC(=O)C1CCOCC1
- Activity (Rattus norvegicus): Active
- Activity (Mus musculus [3]): Non-toxic
- Activity (Mus musculus [4]): Non-toxic
- Activity [5]: Non-toxic
- Activity (Salmonella typhimurium [6]): Non-toxic
- Activity [7]: Non-toxic
- Activity (Salmonella typhimurium [8]): Non-toxic
